The source of these data is ChEMBL document CHEMBL3585293, “Design, antiviral and cytostatic properties of isoxazolidine-containing amonafide analogues” (Bioorg Med Chem, 2015).

Structures are written as SMILES. Calls of active or inactive are those of the source. The rule behind the calls is not given here. A value given as a limit tells only on which side of the number the result lay.

A short description of series [1]: Cytotoxicity against HEL cells assessed as alternation of cell morphology by microscopic analysis. In kind it is cell-based. To be noted: human.
Another series deals with CCRF-CEM. In words: Cytotoxicity against human CEM cells assessed as inhibition of cell proliferation. The series is classed as functional, cell-based.
The next series deals with L1210. In words: Cytotoxicity against mouse L1210 cells assessed as inhibition of cell proliferation. In kind it is functional, cell-based.
For series [2], the system named is Human alphaherpesvirus 3. In words: Antiviral activity against Varicella-zoster virus expressing thymidine kinase infected in HEL cells assessed as reduction of virus-induced plaque formation. In kind it is functional, organism-based. The settings on record: Human alphaherpesvirus 3, HEL. The procedure, abridged:
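Plaque-reduction assay in HEL cells. TK+ VZV strains were Oka and YS; TK- strains were 07-1 and YS-R. Virus input was 100 PFU, with graded compound concentrations. Plaques were counted once formation was complete in untreated infected controls. […] Two independent experiments were run.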

Series [3] concerns Cytomegalovirus. As to the kind of experiment: Antiviral activity against Cytomegalovirus Davis infected in HEL cells assessed as reduction of virus-induced cytopathogenicity. In kind it is functional, organism-based. To be noted: Human betaherpesvirus 5, Davis. In general terms: Damage to the host cells serves as the signal in cytopathic effect assays.
Series [4] relates to Human alphaherpesvirus 3. In words: Antiviral activity against thymidine kinase-deficient Varicella-zoster virus infected in HEL cells assessed as reduction of virus-induced plaque formation. The series is classed as functional, organism-based. The settings on record: Human alphaherpesvirus 3, HEL. The procedure, abridged:
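Plaque-reduction assay in HEL cells. TK+ VZV strains were Oka and YS; TK- strains were 07-1 and YS-R. Virus input was 100 PFU, with graded compound concentrations. Plaques were counted once formation was complete in untreated infected controls. Two independent experiments were run.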

Series [5] has as its system Cytomegalovirus. In words: Antiviral activity against Cytomegalovirus AD-169 infected in HEL cells assessed as reduction of virus-induced cytopathogenicity. The series is classed as functional, organism-based. The settings on record: Human betaherpesvirus 5, AD-169, HEL.
The subject of the next series is HeLa. In words: Cytotoxicity against human HeLa cells assessed as inhibition of cell proliferation. In kind it is functional, cell-based.
In a further series the test system is MDCK. As to the kind of experiment: Cytotoxicity against MDCK cells assessed cell viability by MTS assay. The series is classed as cell-based, Canis lupus familiaris. The settings on record: dog. The procedure, abridged: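 Cells were exposed to a range of compound concentrations. Viability was measured by the colorimetric formazan-based MTS assay.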
(Tetrazolium assays rely on reduction of a dye to a coloured formazan, in cell work by metabolically active cells.)

Another series concerns Felid alphaherpesvirus 1. As to the kind of experiment: Antiviral activity against Feline herpesvirus infected in CRFK cells assessed as reduction of virus-induced cytopathogenicity. The series is classed as functional, organism-based. The procedure, abridged:
(§1)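 Confluent monolayers were infected with 100 CCID50 of virus (1 CCID50 infects 50% of cultures) or 20 PFU. The cultures were then incubated with varying test compound concentrations. Cytopathicity was scored once it was complete in untreated infected controls.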

The subject of series [6] is Vesicular stomatitis virus. In words: Antiviral activity against Vesicular stomatitis virus infected in human HeLa cells assessed as reduction of virus-induced cytopathogenicity. The series is classed as functional, organism-based. The procedure, abridged: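 Confluent Vero (Coxsackie B4) or HeLa (vesicular stomatitis virus) monolayers in 96-well plates were inoculated with 100 CCID50 virus or 20 PFU and incubated with varying compound concentrations. Cytopathicity was scored once complete in untreated infected controls. […] Two separate experiments were run.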

Another series relates to Sindbis virus. In words: Antiviral activity against Sindbis virus infected in African green monkey Vero cells assessed as reduction of virus-induced cytopathogenicity. In kind it is functional, organism-based. The procedure, abridged:
as §1

Series [7] relates to Respiratory syncytial virus. In words: Antiviral activity against Respiratory syncytial virus infected in human Hela cells assessed as reduction of virus-induced cytopathogenicity. The series is classed as functional, organism-based. The procedure, abridged:
as §1

Another series has as its system Human adenovirus 2. As to the kind of experiment: Antiviral activity against Human adenovirus 2 infected in HEL cells assessed as reduction of virus-induced cytopathogenicity. In kind it is functional, organism-based. The procedure, abridged:
as §1

The next series deals with Influenza A virus. As to the kind of experiment: Antiviral activity against Influenza A virus (A/PR/8/34(H1N1)) infected in MDCK cells assessed as reduction of virus-induced cytopathogenicity. The settings on record: A/Puerto Rico/8/1934(H1N1). In kind it is functional, organism-based. The procedure, abridged: (§2)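 MDCK cells, grown confluent in 96-well plates, were infected with influenza A/PR/8 (H1N1), A/HK/7/87 (H3N2) or B/HK/5/72 at 100 CCID50 or 20 PFU and exposed to varying compound concentrations. Cytopathic effect was recorded when it reached completion in untreated virus controls. EC50 is the concentration that halves virus-induced cytopathicity.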

Another series concerns Feline coronavirus. In words: Antiviral activity against Feline coronavirus infected in CRFK cells assessed as reduction of virus-induced cytopathogenicity. The series is classed as functional, organism-based. The procedure, abridged: as §1
The next series deals with Reovirus sp. In words: Antiviral activity against Reovirus infected in African green monkey Vero cells assessed as reduction of virus-induced cytopathogenicity. The series is classed as functional, organism-based. The gist of the method:
as §1

In the next series the test system is Human respirovirus 3. As to the kind of experiment: Antiviral activity against Parainfluenza virus 3 infected in African green monkey Vero cells assessed as reduction of virus-induced cytopathogenicity. The series is classed as functional, organism-based. The gist of the method: as §1
The test system of the next series is Influenza A virus H3N2. In words: Antiviral activity against Influenza A virus H3N2 infected in MDCK cells assessed as reduction of virus-induced cytopathogenicity. The series is classed as functional, organism-based. The gist of the method: as §2
In a further series the test system is Influenza B virus. As to the kind of experiment: Antiviral activity against Influenza B virus (B/HK/5/72) infected in MDCK cells assessed as reduction of virus-induced cytopathogenicity. The series is classed as functional, cell-based. To be noted: B/Hong Kong/05/1972. The procedure, abridged:
as §2

`CCCCN1C(=O)c2cccc3cc(NC(=O)[C@H]4C[C@@H](P(=O)(OCC)OCC)N(C)O4)cc(c23)C1=O` (racemic): the MCC in series [1] was ≥ 100 µM. Further, the values for the IC50 in the series on CCRF-CEM and with L1210 were 19 µM and 28 µM, respectively. The EC50 in the series on Human alphaherpesvirus 3 [2] is 20 µM; in the series with Cytomegalovirus [3] it was > 20 µM; with Human alphaherpesvirus 3 [4], 38 µM; in the series with Cytomegalovirus [5] it was > 20 µM.

In the case of `CCCN1C(=O)c2cccc3cc(NC(=O)[C@@H]4C[C@@H](P(=O)(OCC)OCC)N(C)O4)cc(c23)C1=O` (racemic), in [1], the MCC is > 100 µM. The IC50 with CCRF-CEM worked out at 28 µM; in the series on L1210 it was 41 µM; in the series with HeLa it was 74 µM. Besides, the EC50 is 28 µM in the series on Human alphaherpesvirus 3 [2], 45 µM with Cytomegalovirus [3], 40 µM in the series with Human alphaherpesvirus 3 [4] and > 20 µM with Cytomegalovirus [5]. The molecule also displayed a CC50 in the series on MDCK of 46.2 µM.

On to `CCOP(=O)(OCC)[C@@H]1C[C@@H](CN2C(=O)c3cccc4cc(N)cc(c34)C2=O)ON1C` (relative stereo), for which the result (in the series with Felid alphaherpesvirus 1; in [6]; in the series on Sindbis virus; in series [7]; with Human adenovirus 2; in the series with Influenza A virus) was inactive. For the same molecule, the outcome in the series with Feline coronavirus, with Reovirus sp., in the series on Human respirovirus 3, with Influenza A virus H3N2 and with Influenza B virus was inactive.

As for `COc1cccc(N2CCN(C3=Nc4c(F)cccc4[C@H](CC(=O)O)N3c3cc(C(F)(F)F)ccc3OC)CC2)c1` [LETERMOVIR], the EC50 with Cytomegalovirus [5] worked out at 0.0046 µM.

With `Nc1ccn(C[C@@H](CO)OCP(=O)(O)O)c(=O)n1` [CIDOFOVIR], the MCC in [1] is > 250 µM. For the same molecule, the EC50 in the series with Cytomegalovirus [3] was 1.02 µM.

With `CCOP(=O)(OCC)[C@@H]1C[C@H](CN2C(=O)c3cccc4cc(N)cc(c34)C2=O)ON1C` (relative stereo), the result (in the series on Felid alphaherpesvirus 1; in series [6]; with Sindbis virus; in [7]; in the series on Human adenovirus 2; in the series on Influenza A virus) was inactive. In addition, the result in the series on Feline coronavirus, in the series on Reovirus sp., in the series on Human respirovirus 3, with Influenza A virus H3N2 and with Influenza B virus was inactive.

Take `CCOP(=O)(OCC)[C@@H]1C[C@H](CN2C(=O)c3cccc4cccc(c34)C2=O)ON1C` (relative stereo): the outcome (in the series with Felid alphaherpesvirus 1; in series [6]; with Sindbis virus; in series [7]; in the series on Human adenovirus 2; with Influenza A virus) was inactive. Moreover, the result in the series with Feline coronavirus, in the series on Reovirus sp., in the series on Human respirovirus 3, with Influenza A virus H3N2 and in the series on Influenza B virus was inactive.

As for `Nc1nc2c(ncn2COCCO)c(=O)[nH]1` [ACYCLOVIR], the MCC in series [1] was > 250 µM.

Regarding `CCOP(=O)(OCC)[C@@H]1C[C@@H](C(=O)Nc2cc3c4c(cccc4c2)C(=O)N(CC(C)C)C3=O)ON1C` (relative stereo), the MCC in [1] was > 100 µM. Further, the IC50 in the series on CCRF-CEM stood at 48 µM; in the series with L1210, 72 µM; in the series on HeLa, 56 µM. Moreover, the EC50 with Human alphaherpesvirus 3 [2], with Cytomegalovirus [3], with Human alphaherpesvirus 3 [4] and in the series with Cytomegalovirus [5] was > 100 µM throughout. Further, in the series with MDCK, the CC50 is > 100 µM.

Regarding `O=c1[nH]cc(F)c(=O)[nH]1` [FLUOROURACIL], in the series with L1210, the IC50 is 0.33 µM.

`CCOP(=O)(OCC)[C@@H]1C[C@H](CN2C(=O)c3cccc4cc([N+](=O)[O-])cc(c34)C2=O)ON1C` (relative stereo): the outcome (with Felid alphaherpesvirus 1; in series [6]; in the series on Sindbis virus; in series [7]; in the series on Human adenovirus 2; in the series with Influenza A virus) was inactive. For the same molecule, the result in the series on Feline coronavirus, with Reovirus sp., in the series with Human respirovirus 3, with Influenza A virus H3N2 and in the series with Influenza B virus was inactive.

With `CCOP(=O)(OCC)[C@@H]1C[C@@H](CN2C(=O)c3cccc4cc(NC(C)=O)cc(c34)C2=O)ON1C` (relative stereo), the result (with Felid alphaherpesvirus 1; in series [6]; with Sindbis virus; in [7]; in the series with Human adenovirus 2; in the series with Influenza A virus) was inactive. Moreover, the outcome in the series on Feline coronavirus, in the series with Reovirus sp., in the series on Human respirovirus 3, with Influenza A virus H3N2 and with Influenza B virus was inactive.

As to `CCOP(=O)(OCC)[C@@H]1C[C@@H](CN2C(=O)c3cccc4cccc(c34)C2=O)ON1C` (relative stereo), the result (with Felid alphaherpesvirus 1; in [6]; in the series on Sindbis virus; in series [7]; with Human adenovirus 2; in the series on Influenza A virus) was inactive. Besides, the result in the series with Feline coronavirus, in the series on Reovirus sp., in the series with Human respirovirus 3, in the series with Influenza A virus H3N2 and in the series on Influenza B virus was inactive.

Take `CCOP(=O)(OCC)[C@@H]1C[C@H](CN2C(=O)c3cccc4cc(NC(C)=O)cc(c34)C2=O)ON1C` (relative stereo): the result (in the series on Felid alphaherpesvirus 1; in [6]; in the series with Sindbis virus; in [7]; in the series with Human adenovirus 2; in the series on Influenza A virus) was inactive. The outcome in the series on Feline coronavirus, in the series on Reovirus sp., with Human respirovirus 3, in the series on Influenza A virus H3N2 and in the series on Influenza B virus was inactive.

Turning to `CCOP(=O)(OCC)[C@@H]1C[C@@H](C(=O)Nc2cc3c4c(cccc4c2)C(=O)N(CCN(CC)CC)C3=O)ON1C` (racemic), the MCC in series [1] was ≥ 100 µM. Moreover, the IC50 came to 21 µM in the series with CCRF-CEM, 11 µM in the series on L1210 and 13 µM in the series with HeLa. Also, the EC50 in the series on Human alphaherpesvirus 3 [2] is > 20 µM; in the series on Cytomegalovirus [3], 49 µM; with Human alphaherpesvirus 3 [4], > 20 µM; with Cytomegalovirus [5], 55 µM. For the same molecule, the CC50 with MDCK was > 100 µM.

Consider `Nc1nc2c(ncn2COC(CO)CO)c(=O)[nH]1` [GANCICLOVIR], for which the MCC in [1] was > 100 µM. Besides, the EC50 came out at 7.1 µM with Cytomegalovirus [3] and 6.3 µM in the series on Cytomegalovirus [5].

In the case of `CCOP(=O)(OCC)[C@@H]1C[C@@H](CN2C(=O)c3cccc4cc([N+](=O)[O-])cc(c34)C2=O)ON1C` (relative stereo), the result (with Felid alphaherpesvirus 1; in series [6]; with Sindbis virus; in series [7]; in the series with Human adenovirus 2; in the series with Influenza A virus) was inactive. Besides, the result with Feline coronavirus, in the series with Reovirus sp., with Human respirovirus 3, in the series with Influenza A virus H3N2 and in the series on Influenza B virus was inactive.

As a reminder, the IC50 is the concentration that inhibits the measured activity by half. What is called EC50 is the concentration at which the effect is half-maximal. For orientation: CC50 means the concentration giving 50% cytotoxicity.
